The text below walks through data of ChEMBL document CHEMBL1125297, “Synthesis and biologic activity of 2'-fluoro-2-halo derivatives of 9-beta-D-arabinofuranosyladenine” (J Med Chem, 1992).

pIC50: −log10 of the molar value.

One assay concerns CCRF-CEM. Description: Compound was tested for cytotoxicity against CCRF-CEM cell lines. Particulars: Homo sapiens. In kind it is functional, cell-based. The essentials:
(§1)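 Cell-proliferation assay run against each named cell line. The value is the concentration that holds proliferation at 50% of untreated controls.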

The next assay deals with HEp-2. Description: Compound was tested for cytotoxicity against HEp-2 cell lines. The assay is classed as functional, cell-based. The conditions noted are these: Homo sapiens. The essentials: as §1
The test system of a further assay is L1210. Description: Compound was tested for cytotoxicity against L1210 cell lines. The assay is classed as functional, cell-based. The conditions noted are these: Mus musculus. The essentials: as §1
The subject of another assay is K562. Description: Compound was tested for cytotoxicity against K562 cell lines. In kind it is functional, cell-based. Particulars: Homo sapiens. The method in brief: as §1
Assay [1] concerns Mus musculus. Description: In Vivo increase in life span of dying mice implanted ip with 10E6 P388 leukemia, after ip administration of 100 mg/kg. Particulars: route intraperitoneal. In kind it is functional. The method in brief:
(§2)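 CD2F1 mice implanted ip with 10⁶ P388 leukemia cells on day 0. Treatment ip, doses given as mg/kg per dose and kept at or below the LD10. Read-out is increase in life span against untreated controls.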

Assay [2] deals with Mus musculus. Nature of the assay: In Vivo increase in life span of dying mice implanted ip with 10E6 P388 leukemia, after ip administration of 25 mg/kg. In kind it is functional. Particulars: route intraperitoneal. The essentials: as §2
In assay [3] the test system is Mus musculus. Nature of the assay: Log chance in viable tumor cells population was measured after intraperitoneal administration of 100 mg/kg. The assay is classed as functional. The essentials:
(§3)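 CD2F1 mice were implanted ip with 10⁶ P388 leukemia cells on day 0, then treated ip. Doses are mg/kg per dose, kept at or below LD₁₀. Read-out is the log change in viable tumor cells from start to end of therapy, based on the median day of death among the animals that died.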

The test system of assay [4] is Mus musculus. Nature of the assay: Log chance in viable tumor cells population was measured after intraperitoneal administration of 25 mg/kg. In kind it is functional. The essentials: as §3
The test system of assay [5] is Mus musculus. Description: Tumor-free survivors of P388 leukemia infected mice was measured after ip administration of 100 mg/kg in 3 mice. In kind it is functional. The conditions noted are these: route intraperitoneal. The method in brief: (§4)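 CD2F1 mice received 10⁶ P388 leukemia cells ip on day 0 and were then dosed ip in mg/kg per dose, at or below the LD10. Tumor-free survivors were scored among the treated group.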

Assay [6] relates to Mus musculus. Nature of the assay: Tumor-free survivors of P388 leukemia infected mice was measured after ip administration of 25 mg/kg in 6 mice. The assay is classed as functional. The conditions noted are these: route intraperitoneal. The method in brief: as §4
Assay [7] concerns Mus musculus. Nature of the assay: In Vivo increase in life span of dying mice implanted ip with 10E6 P388 leukemia, after ip administration of 200 mg/kg. In kind it is functional. Particulars: route intraperitoneal. The essentials: as §2
The subject of assay [8] is Mus musculus. Description: In Vivo increase in life span of dying mice implanted ip with 10E6 P388 leukemia, after ip administration of 30 mg/kg. In kind it is functional. Particulars: route intraperitoneal. The essentials: as §2
The subject of assay [9] is Mus musculus. Description: In Vivo increase in life span of dying mice implanted ip with 10E6 P388 leukemia, after ip administration of 50 mg/kg. The assay is classed as functional. Particulars: route intraperitoneal. The essentials: as §2
Assay [10] concerns Mus musculus. Description: Tumor-free survivors of P388 leukemia infected mice was measured after ip administration of 50 mg/kg in 6 mice. Particulars: route intraperitoneal. In kind it is functional. The method in brief:
as §4

For assay [11], the system named is Mus musculus. Nature of the assay: Tumor-free survivors of P388 leukemia infected mice was measured after ip administration of 200 mg/kg in 6 mice. In kind it is functional. The conditions noted are these: route intraperitoneal. The essentials: as §4
For assay [12], the system named is Mus musculus. Description: Log change in viable tumor cells population was measured at end of therapy when compared to start of therapy at dose 200 mg/kg. The assay is classed as functional. The method in brief:
as §3

Assay [13] relates to Mus musculus. Nature of the assay: Log change in viable tumor cells population was measured at end of therapy when compared to start of therapy at dose 30 mg/kg. The assay is classed as functional. The essentials: as §3
Assay [14] deals with Mus musculus. Nature of the assay: Log change in viable tumor cells population was measured at end of therapy when compared to start of therapy at dose 50 mg/kg. The assay is classed as functional. The essentials: as §3
Assay [15] concerns Mus musculus. Description: Tumor-free survivors of P388 leukemia infected mice was measured after ip administration of 30 mg/kg in 6 mice. In kind it is functional. Particulars: route intraperitoneal. The method in brief:
as §4

Assay [16] has as its system Mus musculus. Nature of the assay: In Vivo increase in life span of dying mice implanted ip with 10E6 P388 leukemia, after ip administration of 20 mg/kg. Particulars: route intraperitoneal. The assay is classed as functional. The essentials: as §2
In assay [17] the test system is Mus musculus. Description: Log chance in viable tumor cells population was measured after intraperitoneal administration of 200 mg/kg. In kind it is functional. The essentials: as §3
Assay [18] relates to Mus musculus. Description: Log chance in viable tumor cells population was measured after intraperitoneal administration of 20 mg/kg. The assay is classed as functional. The method in brief: as §3
Assay [19] has as its system Mus musculus. Nature of the assay: Tumor-free survivors of P388 leukemia infected mice was measured after ip administration of 100 mg/kg in 5 mice. Particulars: route intraperitoneal. The assay is classed as functional. The essentials: as §4
In assay [20] the test system is Mus musculus. Nature of the assay: Tumor-free survivors of P388 leukemia infected mice was measured after ip administration of 20 mg/kg in 6 mice. The assay is classed as functional. The conditions noted are these: route intraperitoneal. The essentials:
as §4

In assay [21] the test system is Mus musculus. Description: Tumor-free survivors of P388 leukemia infected mice was measured after ip administration of 200 mg/kg in 3 mice. The assay is classed as functional. Particulars: route intraperitoneal. The essentials: as §4
The test system of assay [22] is Mus musculus. Description: Tumor-free survivors of P388 leukemia infected mice was measured after ip administration of 25 mg/kg in 5 mice. The assay is classed as functional. Particulars: route intraperitoneal. The essentials: as §4

With `Nc1nc(F)nc2c1ncn2[C@H]1C[C@H](O)[C@@H](CO)O1`, the figures for the pIC50 in the assay on CCRF-CEM, with HEp-2 and in the assay on L1210 were 6.70, 6.70 and 6.05, respectively.
For the molecule `Nc1nc(F)nc2c1ncn2[C@@H]1O[C@H](CO)[C@@H](O)[C@@H]1F`, the pIC50 is 6.85 with CCRF-CEM, 6.47 with HEp-2, 6.52 with K562 and 6.42 in the assay on L1210. The molecule also showed an ILS at 100 mg/kg in the assay on Mus musculus [1] of 63%. The increase in life span (ILS) at 25 mg/kg with Mus musculus [2] is 81%. Also, the Log change is given as -1.8 with Mus musculus [3] and -0.1 with Mus musculus [4]. The Tumor free survivors in the assay on Mus musculus [5] and with Mus musculus [6] was 0 throughout.
With `Nc1nc(Cl)nc2c1ncn2[C@@H]1O[C@H](CO)[C@@H](O)[C@H]1O`, the values for the pIC50 in the assay on CCRF-CEM, with HEp-2 and in the assay on L1210 were 5.00, 5.52 and more than 5.52, respectively.
As for `Nc1nc(Br)nc2c1ncn2[C@@H]1O[C@H](CO)[C@@H](O)[C@H]1F`, the pIC50 is 7.70 with CCRF-CEM, 6.66 in the assay on HEp-2, 7.30 in the assay with K562 and 6.59 in the assay on L1210. This molecule gave an ILS at 200 mg/kg in the assay with Mus musculus [7] of 33%. Also, the ILS at 30 mg/kg in the assay on Mus musculus [8] turned out to be 100%. This molecule also displayed an ILS at 50 mg/kg in the assay on Mus musculus [9] of 41%. The Tumor free survivors in the assay with Mus musculus [10], with Mus musculus [11] and in the assay on Mus musculus [15] was 0 each time. In addition, the Log change is reported as 0.1 in the assay on Mus musculus [12], -1 in the assay with Mus musculus [13] and 1.6 in the assay on Mus musculus [14].
Turning to `Nc1nc(Br)nc2c1ncn2[C@H]1C[C@H](O)[C@@H](CO)O1`, the results for the pIC50 in the assay with CCRF-CEM, with HEp-2 and with L1210 were 7.70, 7.70 and 6.05, respectively.
In the case of `Nc1nc(Br)nc2c1ncn2C1O[C@H](CO)[C@@H](O)[C@H]1O` (some centres not stated), the pIC50 was 5.40 in the assay on HEp-2 and 5.52 in the assay with L1210.
With `Nc1nc(Cl)nc2c1ncn2[C@H]1C[C@H](O)[C@@H](CO)O1` [CLADRIBINE], the pIC50 in the assay with CCRF-CEM is 8.52; in the assay on HEp-2, 7.52; in the assay on L1210, 7.15.
Take `Nc1nc(Cl)nc2c1ncn2[C@@H]1O[C@H](CO)[C@@H](O)[C@@H]1F` [CLOFARABINE]: the pIC50 with CCRF-CEM was 7.30; in the assay on HEp-2, 7.92; in the assay with K562 it was 8.52; with L1210, 6.64. The ILS at 100 mg/kg with Mus musculus [1] was found to be 38%. In the assay with Mus musculus [16], this molecule gave an increase in lifespan (ILS) at 20 mg/kg of 220%. In addition, the ILS at 200 mg/kg in the assay with Mus musculus [7] came out at 59%. Further, the ILS at 25 mg/kg in the assay on Mus musculus [2] is 118%. For the same molecule, the Log change is given as -1.6 with Mus musculus [17], -0.3 in the assay on Mus musculus [3], -6.6 in the assay on Mus musculus [18] and -2.8 in the assay with Mus musculus [4]. The Tumor free survivors was 0 with Mus musculus [19], 1 in the assay with Mus musculus [20], 0 in the assay on Mus musculus [21] and 0 in the assay with Mus musculus [22].
`Nc1nc(F)nc2c1ncn2[C@@H]1O[C@H](CO)[C@@H](O)[C@@H]1O` [FLUDARABINE]: the pIC50 in the assay with CCRF-CEM was 6.40; in the assay with HEp-2, 5.05; in the assay with K562 it was 6.82; with L1210, 5.52.
